Laboratory results taken from ChEMBL document CHEMBL1149064, “Tyrosinase inhibitors from Anacardium occidentale fruits” (J Nat Prod, 1994).
Calls of active or inactive are those of the source. No cut-off for these calls is given here.

Key:
[1] = target: T1, Tyrosinase (Agaricus bisporus) (UniProt O42713); assay: Inhibition of mushroom tyrosinase assessed as oxidation of L-DOPA at 0.8 mM
T1 sequence (whole entry): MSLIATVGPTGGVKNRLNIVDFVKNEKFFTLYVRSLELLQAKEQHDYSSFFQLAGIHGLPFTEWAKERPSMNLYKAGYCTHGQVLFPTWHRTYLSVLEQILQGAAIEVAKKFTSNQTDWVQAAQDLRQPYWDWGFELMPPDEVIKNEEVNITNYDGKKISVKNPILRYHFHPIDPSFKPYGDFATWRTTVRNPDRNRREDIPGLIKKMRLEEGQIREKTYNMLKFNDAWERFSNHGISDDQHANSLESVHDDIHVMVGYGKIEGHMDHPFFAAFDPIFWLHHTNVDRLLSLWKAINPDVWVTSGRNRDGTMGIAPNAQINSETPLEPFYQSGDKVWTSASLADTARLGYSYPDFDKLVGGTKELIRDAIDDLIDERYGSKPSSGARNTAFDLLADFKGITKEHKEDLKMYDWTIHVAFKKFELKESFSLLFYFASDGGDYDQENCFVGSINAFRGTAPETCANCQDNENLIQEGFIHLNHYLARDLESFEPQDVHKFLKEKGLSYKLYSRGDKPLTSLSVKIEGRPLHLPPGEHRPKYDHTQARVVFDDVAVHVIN

[2] = target: T1, Tyrosinase (Agaricus bisporus); assay: Inhibition of mushroom tyrosinase assessed as oxidation of L-DOPA
[3] = target: T1, Tyrosinase (Agaricus bisporus); assay: Inhibition of mushroom tyrosinase assessed as oxidation of L-DOPA by Lineweaver-Burke plot analysis
Summary of the method: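 Mushroom tyrosinase (138 units) added to L-DOPA (1 ml of 2.5 mM stock) plus sample (DMSO solution diluted 30-fold) in 0.1 M phosphate buffer pH 6.8, after 10 min at 25°. Initial linear rate of dopachrome formation read at 475 nm; double-reciprocal plot of 1/V (1/ΔA475 per min).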

[4] = target: T1, Tyrosinase (Agaricus bisporus); assay: Inhibition of mushroom tyrosinase assessed as oxidation of L-DOPA preincubated for 5 mins before L-DOPA addition
Summary of the method: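 Enzyme (138 units) and sample pre-incubated in 0.1 M phosphate buffer pH 6.8 for 5 min at 25°. Then 0.4 ml of 6.3 mM L-DOPA stock added and the reaction followed at 475 nm for 4 min. Controls: no inhibitor with or without pre-incubation, and inhibitor without pre-incubation.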

Compound | inhibition [1] | Activity [2] | ID50 [2] | Activity [3] | Activity [4] | Activity [1]
CCC/C=C\C/C=C\CCCCCCCc1cccc(O)c1C(=O)O | 15% | Dose-dependent effect | 6 mM | – | – | –
C=CC/C=C\C/C=C\CCCCCCCc1cc(O)cc(O)c1 | 88% | Dose-dependent effect | 0.04 mM | Active | Active | –
C=CC/C=C\C/C=C\CCCCCCCc1cc(O)c(C)c(O)c1 | 16% | – | – | – | – | –
OC[C@H]1O[C@@H](Oc2ccc(O)cc2)[C@H](O)[C@@H](O)[C@@H]1O | – | – | 6.2 mM | – | – | –
CCC/C=C\C/C=C\CCCCCCCc1cc(O)c(C)c(O)c1 | 20% | – | – | – | – | –
CCCCCCCCCCCCCCCc1cccc(O)c1 | – | – | – | – | – | inactive
C=CC/C=C\C/C=C\CCCCCCCc1cccc(O)c1C(=O)O (stereo in doubt; 8) | 15% | Dose-dependent effect | 4.2 mM | – | – | –
CCCCCC/C=C\CCCCCCCc1cc(O)c(C)c(O)c1 | 24% | – | – | – | – | –
CCCCCCCCCCCCCCCc1cc(O)cc(O)c1 | 21% | Dose-dependent effect | – | – | – | –
O=C(O)c1ccccc1O | 23% | – | 3.9 mM | – | – | –
C=CC/C=C\C/C=C\CCCCCCCc1cccc(O)c1C(=O)O (stereo in doubt; 5) | 45% | Dose-dependent effect | 1.1 mM | Active | Active | –
CCCCCC/C=C\CCCCCCCc1cccc(O)c1C(=O)O | 15% | Dose-dependent effect | 7.5 mM | – | – | –
Oc1cccc(O)c1 | 34% | – | 1.2 mM | – | – | –
